Reference: publication PMC8266253 (Journal of Enzyme Inhibition and Medicinal Chemistry, 2021)
Substitutions are numbered along the chain they refer to. Where two headings read alike, the source gives them in different places.

Experiments:
AKR1C1 = molecular target: T1, AKR1C1 (Homo sapiens, UniProt Q04828); test: Inhibition assay for recombinant AKR1C1; assay type: biochemical; settings: for inhibition at 10 µM: pH 9, read-out: AKR1C1 Inhibition (%) 10 μM
T1 sequence (Q04828 1-323): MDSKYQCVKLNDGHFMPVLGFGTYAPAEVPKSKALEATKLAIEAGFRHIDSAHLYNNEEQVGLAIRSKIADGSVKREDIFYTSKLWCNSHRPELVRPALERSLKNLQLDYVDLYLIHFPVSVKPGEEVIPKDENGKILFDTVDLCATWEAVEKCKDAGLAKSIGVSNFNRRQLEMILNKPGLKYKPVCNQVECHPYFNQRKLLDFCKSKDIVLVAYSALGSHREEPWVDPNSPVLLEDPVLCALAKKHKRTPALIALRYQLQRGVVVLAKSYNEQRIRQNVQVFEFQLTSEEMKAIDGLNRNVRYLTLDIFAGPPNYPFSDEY
Procedure, shortened: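 Human recombinant AKR1C1 oxidising 1-acenaphthenol (90 µM final) with 2.3 mM NAD⁺, in 0.09 M potassium phosphate pH 9.0, 0.005% Triton X-114, 0.05% DMSO. Test compound is added in DMSO, and 0.1 µM enzyme starts the reaction. NADH rise at 340 nm gives initial velocities. Runs are in duplicate, two independent experiments. IC50 comes from residual activity vs log inhibitor; inhibition type, KM, KI and α come from kinetic fitting.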

AKR1C2 = molecular target: T2, AKR1C2 (Homo sapiens, UniProt P52895); test: Inhibition assay for recombinant AKR1C2; assay type: biochemical; settings: for inhibition at 10 µM: pH 9, read-out: AKR1C2 Inhibition (%) 10 μM
T2 sequence (P52895 1-323): T1 sequence (Q04828 1-323) with T38V, R47H, L54V, C87S, V151M, R170H, Q172L
Procedure, shortened: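 Rates are followed as NADH absorbance increase at 340 nm, with recombinant AKR1C2 (0.3 µM, added last) and 180 µM final 1-acenaphthenol. The mix is 2.3 mM NAD⁺, 0.09 M potassium phosphate pH 9.0, 0.005% Triton X-114 and 0.05% DMSO, plus test compound in DMSO. Duplicates, two independent experiments. IC50 is fitted from residual activity vs log concentration; inhibition mode, KM, KI and α are fitted from kinetics.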

[1] = pH 9, read-out: AKR1C1 Inhibition (%) 100 μM
[2] = pH 9, read-out: AKR1C2 Inhibition (%) 100 μM

Compound	IC50 (AKR1C1)	inhibition at 10 µM (AKR1C1)	inhibition at 100 µM (AKR1C1; [1])	IC50 (AKR1C2)	inhibition at 10 µM (AKR1C2)	inhibition at 100 µM (AKR1C2; [2])	Ki (AKR1C1)	Type of inhibition of AKR1C1 (AKR1C1; kinetic studies)	inhibition at 100 µM (AKR1C1; read-out: Biological activity AKR1C1 (biological inhibition at 100 μM))	inhibition at 100 µM (AKR1C2; read-out: Biological activity AKR1C2 (biological inhibition at 100 μM))
C[C@@]12CC[C@@H]3c4cc(Br)c(O)c(I)c4CC[C@H]3[C@@H]1CCC2=O [2_2Br,4I, 2-bromo-3-hydroxy-4-iodo-13α-oestra-1,3,5(10)-trien-17-one]	7200 nM	67%	100%	4400 nM	75%	100%				
C[C@@]12CC[C@@H]3c4cc(Cl)c(O)c(Br)c4CC[C@H]3[C@@H]1CCC2=O [2_2Cl,4Br, 4-bromo-2-chloro-3-hydroxy-13α-oestra-1,3,5(10)-trien-17-one]	1900 nM	80%	93.9%		65%	91.9%				
C[C@@]12CC[C@@H]3c4cc(Cl)c(O)c(I)c4CC[C@H]3[C@@H]1CCC2=O [2_2Cl,4I, 2-chloro-3-hydroxy-4-iodo-13α-oestra-1,3,5(10)-trien-17-one]		50%	82.6%	4600 nM	73%	89.2%				

The remaining compounds from weak to strong by IC50 (AKR1C1), led by results:

IC50 (AKR1C1)	inhibition at 10 µM (AKR1C1)	inhibition at 100 µM (AKR1C1; [1])	IC50 (AKR1C2)	inhibition at 10 µM (AKR1C2)	inhibition at 100 µM (AKR1C2; [2])	Ki (AKR1C1)	Type of inhibition of AKR1C1 (AKR1C1; kinetic studies)	inhibition at 100 µM (AKR1C1; read-out: Biological activity AKR1C1 (biological inhibition at 100 μM))	inhibition at 100 µM (AKR1C2; read-out: Biological activity AKR1C2 (biological inhibition at 100 μM))	Compound
1700 nM	80%	92.3%	3100 nM	80%	99%					C[C@@]12CC[C@@H]3c4cc(Br)c(O)c(Cl)c4CC[C@H]3[C@@H]1CCC2=O [2_2Br,4Cl, 2-bromo-4-chloro-3-hydroxy-13α-oestra-1,3,5(10)-trien-17-one]
800 nM	90%	99%	7100 nM	73%	87.5%					C[C@@]12CC[C@@H]3c4cc(I)c(O)c(Cl)c4CC[C@H]3[C@@H]1CCC2=O [2_2I,4Cl, 4-chloro-3-hydroxy-2-iodo-13α-oestra-1,3,5(10)-trien-17-one]
700 nM	90.7%	93.4%		59.5%	74.7%	570 nM	mixed type of inhibition	93.4%	74.7%	C[C@@]12CC[C@@H]3c4cc(I)c(O)c(Br)c4CC[C@H]3[C@@H]1CCC2=O [2_2I,4Br, 4-bromo-3-hydroxy-2-iodo-13α-oestra-1,3,5(10)-trien-17-one]
